Tested on: MS2 coat protein
Assay: apparent Kd, MS2 coat protein; higher = weaker binding; RNA-MaP array; FMN 200 µM where present
How it was run: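 Each design was made on Illumina sequencing-chip clusters by stalled E. coli RNA polymerase and titrated with SNAP-549-labelled MS2 coat protein from 0.7 or 1.5 nM, doubling to 3 µM, in the absence and then the presence of constant ligand. The buffer was 100 mM Tris-HCl pH 7.5, 80 mM KCl, 4 mM MgCl2, BSA, DTT, yeast tRNA and Tween-20. The apparent Kd is the median of filtered per-cluster fits of binding curves, with green signal normalised to red-channel RNA signal and control-cluster median Fmax.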

[1] = designed as: OFF switch for flavin mononucleotide, no ligand
[2] = ligand present: flavin mononucleotide, designed as: OFF switch for flavin mononucleotide
[3] = designed as: ON switch for flavin mononucleotide, no ligand
[4] = ligand present: flavin mononucleotide, designed as: ON switch for flavin mononucleotide

Row | Sequence | apparent Kd [1] [nM] | apparent Kd [2] [nM] | apparent Kd [3] [nM] | apparent Kd [4] [nM]
1 | CUAGACUUAUCAGGAUAUCAUCGCGUGGAUUAACCCUGUGAUUACAUGAGGAUCACCCAUGUGCUUGAGAAGGGAUUACUAUUU | 28.8 | 114 |  | 
2 | GGAGCUCAUCAAUACAUGAGGAUCACCCAUGUCGAAUGAUAUGAGGAUAUGCAUCGGAAAACGAUGUAGAAGGCAUAGAGCUCC |  |  | 15.3 | 6.63
3 | ACAGUUGAAGCAGGAUAUGUACAUGAGGAUCACCCAUGUUGUCUGAGCGACUGGGAGUGCUAGCUACAGAAGGGCUUUACGACC | 12.9 | 77 |  | 
4 | AGCUACGUUUCGUAGCAGCUAGGUGAGGAUAUUCAAUUUUUCACAUGAGGAUCACCCAUGUAUGUGAAGAAGGCGCCUAGAAAA |  |  | 12.3 | 4.98
5 | CGCUAUGACAUAGGAUAUUGAUACAUGAGGAUCACCCAUGUCAACCAUGAAGCUCGAUUUGUUGACAAGAAGGAUGUGGUAGCG |  |  | 165 | 44.7
6 | UUACAGUGCGGGUAGGAUAUGUAGGGUGGUACAUGAGGAUCACCCAUGUAUCCACCCUUCGACCGGCAGAAGGGCCUGUCACUGC |  |  | 14.3 | 14.3
7 | CACCGCGACAAUGCGGUGUCACAUGAGGAUCACCCAUGUUCACAGGAUAUGCGAUAGCCAACGAAGCAGAAGGGUGAUUACUUA |  |  | 32.3 | 172
8 | CCCACGAAAGUCGAACGAUGUAGCAGAAGGACAAUAACAUGACAUGAGGAUCACCCAUGUGCCAUGUAGGAUAUGCUACAUGGG | 8.24 | 7.14 |  | 
9 | GUAGCAUACCGAGGAUAUUCACAUAAUAAAUAAACAUGAGGAUCACCCAUGUGGCGAAAGCCUAGGGAGAAGGCGGAAUGCUAC |  |  | 76 | 18.7
10 | UUGUUAUAUGUAGGAUAUGCAUAUUAUUAUUAUGCAGAAGGACAUGAGGAUCACCCAUGUAUAUUAUUAUUAUAUAUUAUAUAU | 28.3 | 41.6 |  | 
11 | GGUACCAACACAGGAUAUGCAAUCCUUUGGGUUGCAGAAGGGUGAAACAUGAGGAUCACCCAUGUGGUGCCAGGGCGUGAGCCC |  |  | 1290 | 104
12 | GGAUGACAAAGUCAUCCUAAACGAACAUGAGGAUCACCCAUGUAGGAUAUGCAACUCAAAGAGUUGCAGAAGGACAUGUGCCUU | 37.2 | 230 |  | 
13 | CGGCAUCAUGUAGGAUAUGCGUGGCGAAGCUAUGCAGAAGGACAUGAGGAUCACCCAUGUCUUACCUAGCGUACUAGGUUGCCG | 6.37 | 16.1 |  | 
14 | GUGGUUGUCGUAGGAUAUGUAGGAUAUUCCUACAUGAGGAUCACCCAUGUUCGCAUGGAAGAAGGACGGAAGGACGAUGACCAC |  |  | 156 | 129
15 | CAGCGAAAGCUGAAUCUGUAGAGAGAGGAUAUACGAGGCGAAAUCCAUACAUGAGGAUCACCCAUGUAGAAGGCUCUCUACAGU | 155 | 363 |  | 
16 | CCCGCCCGCCCGCACGCGGAGCGACGAGAAGGUACACAUGAGGAUCACCCAUGUCGAGUGGGAGGUAAGGAUAUUGGACGGCGG |  |  | 106 | 93.3
17 | CGCUGUCAUGCAGGAUAUGCAUUGGAUUACAAUGCAGAAGGGCGAUUACAUGAGGAUCACCCAUGUGUAGACGGUGAAGAAGAG |  |  | 137 | 13.1
18 | AAUUAACAUGAGGAUCACCCAUGUCGUAUUAUGGGAGGAUAUACGUGGACCGUAGUCCGCGUAGAAGGCCUAAUUA |  |  | 36.6 | 18
19 | AGCGCCAUCGUGAGAUGGCGUAUUACAUGAGGAUCACCCAUGUAGGAUAUCGAUUGCUUUGCAGUCGAGAAGGACAUGUUCUUG | 51.5 | 91.7 |  | 
20 | GGAGAGUUCACAGGAUAUCAUGGGUAGUUAUUUUGAGAAGGGUGAACAAGGAACAUGAGGAUCACCCAUGUAUCCUGGAAGGGC |  |  | 39.9 | 60.5
21 | CUCAGCUCGUCAGGAUAUACGUCACUGCUUCGGCAGUGUGGUAAGAUCACAUGAGGAUCACCCAUGUAGAAGGGACGAGCUGAC | 12.7 | 316 |  | 
22 | GGACGUCACAUCUACAUGAGGAUCACCCAUGUCUCUUGAGAUGAGGAUAUGUAUACGAAUCGUUUAUAGAAGGCAUGGACGUCC |  |  | 348 | 325
23 | UUACAGGUUUAAGGCGUUCCCAGACAUGAGGAUCACCCAUGUAGAAGGACCGUAAGAAAUUUUCGGUAGGAUAUACAUUAAGGG | 28.6 | 29.2 |  | 
24 | GUAGCAUACCGAGGAUAUUCAUACAGGAAACAGACAUGAGGAUCACCCAUGUGGCGAAAGCCUUGGGAGAAGGCGGAAUGCUAC |  |  | 146 | 22.7
25 | AAUUAUUAUUGAGGAUAUCGUAGUGAAACACUACGAGAAGGCGGUAUAAACAUGAGGAUCACCCAUGUGAGCCUGAUGCUUAUG | 28.9 | 58.9 |  | 
26 | UUUGUUUAUGUGAGGAUAUACUGUUUGUAUUGAUUGUAGAAGGUACAUGAGGAUCACCCAUGUUUUGUAUUUAU | 18.8 | 19.4 |  | 
27 | GGACACCGAUCAGGAUAUACACGGCAUUCCAGAAACAUGAGGAUCACCCAUGUAGAAGGGAUCUGCGUCCUAAACAUAUCCAUU | 5.12 | 9.28 |  | 
28 | GCACUUUUAUUUGAACCGAUACGAACAUGAGGAUCACCCAUGUAGGAUAUGCUAAAAGUUGUGAUGCAGAAGGACAUUAAGUGC | 7.73 | 9.21 |  | 

Row | Sequence | apparent Kd [1] [nM] | apparent Kd [2] [nM] | apparent Kd [3] [nM] | apparent Kd [4] [nM]
29 | CCACAGAUAGGAUAUACUGGGUGGGAUAAAUAUUUCCUGUGACAUGAGGAUCACCCAUGUAGAAGGAUCACAAG | 38.2 | 42.4 |  | 
30 | GUGUACAGAGGAUAUGCACGAGUAGUUACGAAAGUAACUGCACAUGAGGAUCACCCAUGUAGAAGGCUGUACAC | 17.9 | 16.7 |  | 
31 | GCAGACGUAGUGAGGAUAUGCUCUACCUCGGUAGAGCAGAAGGCACAUGAGGAUCACCCAUGUGGCUCCUCUGC | 16.2 | 25.1 |  | 
32 | UUUUAACAUGAGGAUCACCCAUGUGAGGAUAUCGAAAUUUAUAUUAAUAUUAUUUAAACGAGAAGGCACAUUUU | 65.2 | 87 |  | 
33 | AGAAGUUUGUAGAAGGACGACUAAUUUGUAUUCGUAGGAUAUACUAUUUACAUGAGGAUCACCCAUGUUUUUAUGGAACAAUGU | 11.9 | 17.2 |  | 
34 | UAGAAGUCAGGAUAUGCAUGGCGGGACUUGCGUCGUGGCGUGCAGAAGGGACAUGAGGAUCACCCAUGUGGAGG | 152 | 219 |  | 
35 | GAUUACAUCACAGGAUAUAGAAUAAAACAGAUUUUAGAAGGGUGAGCCUCGUCGACCGCGACAUGAGGAUCACCCAUGUUGUGU |  |  | 18.4 | 35.7
36 | UUUUAACAUGAGGAUCACCCAUGUGAGGAUAUCGAAAUUUAUAUUAAUAUUAAUAAAACGAGAAGGCACAUUUU | 82.2 | 90.1 |  | 
37 | UUCACGUUAGUAGGAUAUCCGACAUGAGGAUCACCCAUGUCAACAUGGCUCUAGGGAAGUUGUUAGGAGAAGGGCUUUUAAAUA |  |  | 11.9 | 10.3
38 | AACCCUACUGAGGAUAUGAAACGGCUAGACGCAUCAGAAGGCAGUACAUGAGGAUCACCCAUGUACCUCCGGGC | 13.3 | 20.9 |  | 
39 | GUGUACGGAGGAUAUAUAUGGGCAGGCUGACCUGCAGCUUCACAUGAGGAUCACCCAUGUAGAAGGCUGUACAC | 41.9 | 224 |  | 
40 | CCCACGUGUGCAGGAUAUCCCACGAGCACAACAUGAGGAUCACCCAUGUACCUGAGUCUCGGAACGGAGAAGGGUACAUGUUAU |  |  | 72.4 | 69.1
41 | AUAUCUCCCUAGAAGGUGGAACGACAAUUGCAUCACGUAGUUGGCGAUCCAAGGAUAUGGGACAUGAGGAUCACCCAUGUGGAU |  |  | 16.4 | 8.81
42 | ACUCGAUUUUUGGGUUUACUAUAUGAGGAUAUCAUACAUCUAUACAUGAGGAUCACCCAUGUUACUGAGAAGGCAUAUAUAAUA |  |  | 17.3 | 6.77
43 | CCUUCGUGAGGAUAUCAUAGACAGCUCUCAGAAAUGGUCAAUGAGAAGGCACAUGAGGAUCACCCAUGUGGGUC | 56.3 | 198 |  | 
44 | AUUAUUAUAAAUUUGGCAAGAAUCAGAAGGCGUUACAUGAGGAUCACCCAUGUUUUGUAUAGUAACGAGGAUAUGAUAUGGAAA | 17 | 12.9 |  | 
45 | GUAGCUAACGGAGGAUAUUCAUACCGGAAACGGACAUGAGGAUCACCCAUGUGGCGAAAGCCAUGGGAGAAGGCCGUUAGCUAC |  |  | 918 | 147
46 | UUGGUAUUCGUAGGAUAUCUGUCGCCACCGUGUGGAGAAGGACGAACAUGAGGAUCACCCAUGUAUCAUGGUGUGGGCGUUGUC | 100 | 106 |  | 
47 | AUAGCUCUCUAGAAGGUCCAACCAGUAUUCCAUCAGGUAAAUACGGUAGGGAGGAUAUGGGACAUGAGGAUCACCCAUGUGUAG |  |  | 42.2 | 25.2
48 | UAUUAGUGAGGAUAUGGUAAAGAUAAGAUGAUGAAAGAACUCCAGAAGGCACAUGAGGAUCACCCAUGUAGUAG | 21.8 | 24.6 |  | 
49 | GUAGCAUUGAGAGGAUAUCCAUACCGGAAACGGACAUGAGGAUCACCCAUGUGGCGAAAGCCUUGGGAGAAGGCUCUAUGCUAC |  |  | 4.35 | 3.52
50 | GCCGGGUGGGUAGGAUAUGGCUAUGUCUCAUUGCUAGAAGGACCAACUGCUACAUGAGGAUCACCCAUGUCGUAGUGCACCCGG |  |  | 138 | 28.9
51 | UAGAAGUCAGGAUAUCCAGCUCGUCACUUGCGUGAUGAGUUGGAGAAGGGACAUGAGGAUCACCCAUGUAAAGA | 61.9 | 57.8 |  | 
52 | AAAAAAAGAUCACAGGAUAUACGAAAAAAAACAUGAGGAUCACCCAUGUAAAAAAAAAAAAAAAAGUAGAAGGGUGAUCCAAAAAA |  |  | 160 | 279
53 | GUCAGCUCGGGAGGAUAUACAACACUGCUUCGGCAGUGUAUUAAGAUCACAUGAGGAUCACCCAUGUAGAAGGCACGAGCUGAU | 7.79 | 51 |  | 
54 | AAAGGACGAUUAGGAUAUUCGGUUCAAGGUAAAGAAGAAGGAAUCGUUCCAUACUUAACAUGAGGAUCACCCAUGUGGGUCUAG | 34.9 | 29.5 |  | 
55 | CUUUAACUACAAUUACAUGAGGAUCACCCAUGUUUUGGGAUGCAGGAUAUGUGGUAUAUUAAUUAACAGAAGGGCAAUAAUUAA |  |  | 40.7 | 38.9

— the EternaBench riboswitch data
